Laboratory results published in the EternaBench riboswitch data.

System: MS2 coat protein
Test: apparent Kd, MS2 coat protein; higher = weaker binding; RNA-MaP array; FMN 200 µM where present
Summary of the method: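 Stalled E. coli RNA polymerase transcribed the designs on Illumina sequencing-chip clusters. SNAP-549-labelled MS2 coat protein was titrated from 0.7 or 1.5 nM, doubling to 3 µM, without and then with constant ligand, in 100 mM Tris-HCl pH 7.5, 80 mM KCl, 4 mM MgCl2, BSA, DTT, yeast tRNA and Tween-20. Per-cluster binding curves were fitted to green signal normalised to red-channel RNA signal and control-cluster median Fmax. The apparent Kd is the median of the filtered fits.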

[1] = designed as: OFF switch for flavin mononucleotide, no ligand
[2] = ligand present: flavin mononucleotide, designed as: OFF switch for flavin mononucleotide
[3] = designed as: ON switch for flavin mononucleotide, no ligand
[4] = ligand present: flavin mononucleotide, designed as: ON switch for flavin mononucleotide

With “AAUAGUAAGUAGAAGGUAGUAAGUAUGUUAAUCUUGUUAACAUGAGGAUCACCCAUGUAGACUACUAAGGAUAUACAUCGAUAG” the “apparent Kd” value [1] was 14.3 nM and the “apparent Kd” value [2] was 13.7 nM.
For “AAUAUGAGCUGGUUUAAAUCCGAAACAUGAGGAUCACCCAUGUAGGAUAUCAGCACGAUAAGUGCUGAGAAGGACAUCCAGCUC”, the “apparent Kd” value [1] was 15.6 nM and the “apparent Kd” value [2] was 15 nM.
“AAUAUGCAAGGAUAUACAACGUAGCUACGACGGAACGGGCUACAUGAGGAUCACCCAUGUAGAAGGUGCUACGC” was tested, and the “apparent Kd” value [1] was 15.2 nM and the “apparent Kd” value [2] was 16.7 nM.
“AAUAUGUUGCAGAAGGCCAUGGUGUGGUAGUGCCUCAUGACAUGAGGAUCACCCAUGUCUGUGAUGGAGGAUAUGCAAUAUAUU” was tested, and the “apparent Kd” value [1] was 67.2 nM and the “apparent Kd” value [2] was 152 nM.
With “AAUAUGUUGCAGAAGGCUAUAUUGUUGUAGUACCUCAUGACAUGAGGAUCACCCAUGUUUGUGUUGGAGGAUAUGCAAUAUAUU” the “apparent Kd” value [1] was 7.82 nM and the “apparent Kd” value [2] was 7.07 nM.
In the case of “AAUAUGUUGCAGAAGGUUAUUUUUAUAACGUGCCACUUGACAUGAGGAUCACCCAUGUAAUUGAUGAAGGAUAUGCAAUAUAUU”, the “apparent Kd” value [1] is reported as 6.46 nM and the “apparent Kd” value [2] is reported as 6.34 nM.
With “AAUCCACAUGAGGAUCACCCAUGUCAGGAUAUGAACGGUCUGGCACCGUGGGUUCCUGUUGACCGUCAGAAGGGACAAGGGCCC” the “apparent Kd” value [1] was 5.69 nM and the “apparent Kd” value [2] was 7.72 nM.
For “AAUCCACAUGAGGAUCACCCAUGUGAGGAUAUGAUACUAUGUACUUCGGUACAUAGUAUCAGAAGGCACAUAAA”, the “apparent Kd” value [1] was 24.1 nM and the “apparent Kd” value [2] was 81 nM.
With “AAUCCGUCACAUGAGGAUCACCCAUGUGACCCUACUAUUGGACAGGAUAUCCAAGGGUCGAAGCGGGAGAAGGGUCACAAUGGG” the “apparent Kd” value [3] was 32.5 nM and the “apparent Kd” value [4] was 51.9 nM.
“AAUCUGUAGCAGAAGGUCAUUUUUAUAAAUAAACUGGUGACAUGAGGAUCACCCAUGUAAACGUUGAAGGAUAUGCAUUCUAUU” was tested, and the “apparent Kd” value [1] was 44.9 nM and the “apparent Kd” value [2] was 52.5 nM.
In the case of “AAUCUGUAGCAGAAGGUCAUUUUUAUAAAUAAGCUGGUGACAUGAGGAUCACCCAUGUAAAGGUUGAAGGAUAUGCAUUCUAUU”, the “apparent Kd” value [1] is reported as 90.5 nM and the “apparent Kd” value [2] is reported as 343 nM.
For “AAUGAAACUUAGAAGGCCUACAUGAGGAUCACCCAUGUGGCUUUAAGUGUAGGAGGAUAUGAGGAUGCGGGCAGGAACCCACGC”, the “apparent Kd” value [1] was 6.17 nM and the “apparent Kd” value [2] was 11.6 nM.
In the case of “AAUGAGACCGCAGGAUAUCCACAUGAGGAUCACCCAUGUUCUCAGGUCGUAAGCACGACCUGCGAGGAGAAGGGCGACCUCAUA”, the “apparent Kd” value [3] is reported as 395 nM and the “apparent Kd” value [4] is reported as 33.8 nM.
For “AAUGAGCGAGGAUAUGCAACUGUAUGACCUACGUGUGCCAGACAUGAGGAUCACCCAUGUAGAAGGUGCUUUCC”, the “apparent Kd” value [1] was 59.7 nM and the “apparent Kd” value [2] was 51.3 nM.
In the case of “AAUGGCGUGAUAAUGCUAAUUAAAACAUGAGGAUCACCCAUGUAGGAUAUCCUACCGAAAUGGUAGGAGAAGGACAAGCAAUGA”, the “apparent Kd” value [1] is reported as 44.1 nM and the “apparent Kd” value [2] is reported as 46.6 nM.
In the case of “AAUGGGCAGCAGAAGGCAUGUCUACGGACAUGAGGAUCACCCAUGUAGUGAAGCCGAAAGGCGCAUGAGGAUAUGCUGCCCUAA”, the “apparent Kd” value [3] is reported as 131 nM and the “apparent Kd” value [4] is reported as 8.45 nM.
For “AAUGUGUGUCGAGGAUAUAUUAUAUGACAACAAACACAUACAUGAGGAUCACCCAUGUCCCAUGUAUAGAAGGCGAUGUGUGUG”, the “apparent Kd” value [3] was 130 nM and the “apparent Kd” value [4] was 174 nM.
With “AAUUAAUUAAUACAUGAGGAUCACCCAUGUAAUUAUUAGAUCAAGGAUAUCAGCUCGAUUAGAGCUGAGAAGGUGAUCACAUGU” the “apparent Kd” value [3] was 412 nM and the “apparent Kd” value [4] was 102 nM.
In the case of “AAUUAGGUCACAGGAUAUACAUCAUCCAUAGAUGUAGAAGGGUGUCAAAAUAAUAUCUGACAUGAGGAUCACCCAUGUUUCCAC”, the “apparent Kd” value [3] is reported as 19.5 nM and the “apparent Kd” value [4] is reported as 8.97 nM.
For “AAUUAGGUCACAGGAUAUACAUCAUCCAUAGAUGUAGAAGGGUGUCAAAGUAAUAUCUGACAUGAGGAUCACCCAUGUUUCCAC”, the “apparent Kd” value [3] was 23.3 nM and the “apparent Kd” value [4] was 9.28 nM.
For “AAUUAGUGAGGAUAUUUUAACAGUGGCAGUAGCCAGUGCAUGAAGAAGGCACAUGAGGAUCACCCAUGUUAUAA”, the “apparent Kd” value [1] was 101 nM and the “apparent Kd” value [2] was 91.5 nM.
In the case of “AAUUAUAGGUAGAAGGUACUGACUUAUGUGUUGUAAGGAUAUACCAAAUUAUUAGAUCUCAAGUUACAUGAGGAUCACCCAUGU”, the “apparent Kd” value [3] is reported as 9.18 nM and the “apparent Kd” value [4] is reported as 7.97 nM.
With “AAUUAUAGGUAGAAGGUACUGUAUUAUGUGUUGUAAGGAUAUACUAUAUUAUUAGUUCUCAAGUUACAUGAGGAUCACCCAUGU” the “apparent Kd” value [3] was 10.3 nM and the “apparent Kd” value [4] was 8.02 nM.
“AAUUAUUCAGGAGGAUAUCCCAGGACAUGAGGAUCACCCAUGUUCGGGUUGCCCUCAUGAACGCCGGAGAAGGCCUGAACGAAU” was tested, and the “apparent Kd” value [1] was 13 nM and the “apparent Kd” value [2] was 17.1 nM.
With “AAUUCGUUCUAGAAGGUGCAUUUGUUAAACAUGCAAGGAUAUAGACAUGAGGAUCACCCAUGUCUAUGAGACAUCGGCCUCCUG” the “apparent Kd” value [1] was 6.72 nM and the “apparent Kd” value [2] was 11.7 nM.
In the case of “AAUUCGUUCUAGAAGGUGCAUUUUUUAAACAUGCAAGGAUAUAGACAUGAGGAUCACCCAUGUCUAUGAGACAUCGGCCUCCUG”, the “apparent Kd” value [1] is reported as 6.3 nM and the “apparent Kd” value [2] is reported as 13.3 nM.
“AAUUGAAACGUAGGAUAUCGCUAUUAAUUAAUUCGAGAAGGACGUACAUGAGGAUCACCCAUGUUUAAUGGUGUAGUUUAGUUG” was tested, and the “apparent Kd” value [1] was 179 nM and the “apparent Kd” value [2] was 252 nM.
